Source: ChEMBL document CHEMBL1150857, “Dendocarbins A--N, new drimane sesquiterpenes from the nudibranch Dendrodoris carbunculosa” (J Nat Prod, 2001)
Values after ≈ are worked out from the molar mass of the structure shown.

Key:
Type in all cases: functional, cell-based
P388 [1] = experiment: Cytotoxicity against vincristine-resistant mouse P388 cells in absence of 0.004 ug/mL vincristine
In short: (§1)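 Murine leukemia P388 lines were tested: the drug-sensitive strain (P388/S), the adriamycin-resistant line (P388/ADR) and the vincristine-resistant line (P388/VCR). Cytotoxicity was expressed as IC50.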

P388 [2] = experiment: Cytotoxicity against adriamycin-resistant mouse P388 cells in absence of 0.1 ug/mL adriamycin; in short: as §1
P388 [3] = experiment: Cytotoxicity against adriamycin-resistant mouse P388 cells in presence of 0.1 ug/mL adriamycin
P388 [4] = experiment: Cytotoxicity against vincristine-resistant mouse P388 cells in presence of 0.004 ug/mL vincristine
P388 [5] = experiment: Cytotoxicity against drug-sensitive mouse P388 cells; in short: as §1

Question: How did the IC50 (P388 [1]) turn out when CC(=O)O[C@@H]1OC(=O)C2=CC[C@H]3C(C)(C)CCC[C@]3(C)[C@H]21 was run?
Answer: 10.2 µg/mL (≈ 34.9 µM)

Question: What about the IC50 (P388 [2]) of the same molecule?
Answer: 8 µg/mL

Question: And the IC50 (P388 [3])?
Answer: 10.1 µg/mL

Question: And the IC50 (P388 [4])?
Answer: 9 µg/mL

Question: And the IC50 (P388 [5])?
Answer: 10.2 µg/mL (≈ 34.9 µM)

Question: What does the source list for CC1(C)CCC[C@]2(C)C3=C(CC[C@@H]12)C(=O)O[C@@H]3O?
Answer: IC50 (P388 [1]): 2.5 µg/mL (≈ 9.99 µM); IC50 (P388 [2]): 2.5 µg/mL; IC50 (P388 [3]): 2.5 µg/mL; IC50 (P388 [4]): 2.5 µg/mL; IC50 (P388 [5]): 3.2 µg/mL (≈ 12.8 µM)

Question: Which results are given for CC1(C)CCC[C@]2(C)C3=C(C(=O)OC3O)[C@H](O)C[C@@H]12 (mixture of isomers) [DENDOCARBIN L/DENDOCARBIN M]?
Answer: IC50 (P388 [1]): > 25 µg/mL; IC50 (P388 [2]): > 25 µg/mL; IC50 (P388 [3]): > 25 µg/mL; IC50 (P388 [4]): > 25 µg/mL; IC50 (P388 [5]): > 25 µg/mL

Question: Which IC50 (P388 [1]) does the source give for CC1(C)CCC[C@]2(C)[C@@H]3C(=CC[C@@H]12)C(=O)O[C@H]3O [DENDOCARBIN A] here?
Answer: > 25 µg/mL

Question: And the IC50 (P388 [2])?
Answer: > 25 µg/mL

Question: What about the IC50 (P388 [3]) of the same molecule?
Answer: > 25 µg/mL

Question: And the IC50 (P388 [4])?
Answer: > 25 µg/mL

Question: What about the IC50 (P388 [5]) of the same molecule?
Answer: > 25 µg/mL

Question: With CC1(C)C[C@H](O)C[C@]2(C)[C@H]3C(=O)OCC3=CC[C@@H]12 [DENDOCARBIN B] as the molecule, how does the IC50 (P388 [1]) read?
Answer: 10.2 µg/mL (≈ 40.7 µM)

Question: And the IC50 (P388 [2])?
Answer: 7 µg/mL

Question: What about the IC50 (P388 [3]) of the same molecule?
Answer: 10.5 µg/mL

Question: And the IC50 (P388 [4])?
Answer: 9 µg/mL

Question: What about the IC50 (P388 [5]) of the same molecule?
Answer: 11.5 µg/mL (≈ 45.9 µM)

Question: Which IC50 (P388 [1]) does the source give for CC1(C)CCC[C@]2(C)[C@@H]3C(=C[C@H](O)[C@@H]12)CO[C@H]3O [DENDOCARBIN C] here?
Answer: > 25 µg/mL

Question: What about the IC50 (P388 [2]) of the same molecule?
Answer: > 25 µg/mL

Question: What about the IC50 (P388 [3]) of the same molecule?
Answer: > 25 µg/mL

Question: What about the IC50 (P388 [4]) of the same molecule?
Answer: > 25 µg/mL

Question: What about the IC50 (P388 [5]) of the same molecule?
Answer: > 25 µg/mL

Question: What does the source list for CC1(C)CCC[C@]2(C)[C@H]3[C@H](O)OC(=O)[C@@]3(O)CC[C@@H]12 [DENDOCARBIN D]?
Answer: IC50 (P388 [1]): 16 µg/mL (≈ 59.6 µM); IC50 (P388 [2]): 16 µg/mL; IC50 (P388 [3]): 16 µg/mL; IC50 (P388 [4]): 14 µg/mL; IC50 (P388 [5]): 15 µg/mL (≈ 55.9 µM)

Question: For CC1(C)[C@@H](O)CC[C@]2(C)[C@H]3C(=O)OC(=O)C3=CC[C@@H]12 [DENDOCARBIN E], which IC50 (P388 [1]) is on record?
Answer: 22.5 µg/mL (≈ 85.1 µM)

Question: What about the IC50 (P388 [2]) of the same molecule?
Answer: 19 µg/mL

Question: What about the IC50 (P388 [3]) of the same molecule?
Answer: > 25 µg/mL

Question: What about the IC50 (P388 [4]) of the same molecule?
Answer: > 25 µg/mL

Question: And the IC50 (P388 [5])?
Answer: > 25 µg/mL

Question: For C[C@@]1(CO)CCC[C@]2(C)[C@H]3C(=O)OC(=O)C3=CC[C@@H]12 [DENDOCARBIN F], which IC50 (P388 [1]) is on record?
Answer: > 25 µg/mL

Question: And the IC50 (P388 [2])?
Answer: > 25 µg/mL

Question: And the IC50 (P388 [3])?
Answer: 22 µg/mL

Question: What about the IC50 (P388 [4]) of the same molecule?
Answer: > 25 µg/mL

Question: And the IC50 (P388 [5])?
Answer: > 25 µg/mL

Question: Which results are given for CC1(C)CCC[C@]2(C)[C@H]3C(=O)OC(=O)C3=C[C@H](O)[C@@H]12 [DENDOCARBIN G]?
Answer: IC50 (P388 [1]): > 25 µg/mL; IC50 (P388 [2]): > 25 µg/mL; IC50 (P388 [3]): > 25 µg/mL; IC50 (P388 [4]): > 25 µg/mL; IC50 (P388 [5]): > 25 µg/mL

Question: CC1(C)CCC[C@]2(C)[C@H]3C(=O)OC(=O)C3=CC[C@@H]12 [DENDOCARBIN H] was tested. Which IC50 (P388 [1]) did it give?
Answer: 10.1 µg/mL (≈ 40.7 µM)

Question: And the IC50 (P388 [2])?
Answer: 10.1 µg/mL

Question: And the IC50 (P388 [3])?
Answer: 10.5 µg/mL

Question: And the IC50 (P388 [4])?
Answer: 8 µg/mL

Question: What about the IC50 (P388 [5]) of the same molecule?
Answer: 10.8 µg/mL (≈ 43.5 µM)

Question: What does the source list for CCOC1OC(=O)C2=C1[C@@H](O)C[C@H]1C(C)(C)CCC[C@]21C (stereo not given in full) [DENDOCARBIN I]?
Answer: IC50 (P388 [1]): 10.2 µg/mL (≈ 34.6 µM); IC50 (P388 [2]): 8 µg/mL; IC50 (P388 [3]): 10 µg/mL; IC50 (P388 [4]): 10.2 µg/mL; IC50 (P388 [5]): 10 µg/mL (≈ 34 µM)

Question: For CCO[C@H]1OC(=O)C2=C1[C@@]1(C)CCCC(C)(C)[C@@H]1C[C@H]2O [DENDOCARBIN J], which IC50 (P388 [1]) is on record?
Answer: 4 µg/mL (≈ 13.6 µM)

Question: And the IC50 (P388 [2])?
Answer: 11 µg/mL

Question: And the IC50 (P388 [3])?
Answer: 8 µg/mL

Question: And the IC50 (P388 [4])?
Answer: 4 µg/mL

Question: And the IC50 (P388 [5])?
Answer: 17 µg/mL (≈ 57.7 µM)

Question: CCO[C@@H]1OC(=O)C2=C1[C@@]1(C)CCCC(C)(C)[C@@H]1C[C@H]2O [DENDOCARBIN K] was tested. Which IC50 (P388 [1]) did it give?
Answer: 10.5 µg/mL (≈ 35.7 µM)

Question: And the IC50 (P388 [2])?
Answer: 9 µg/mL

Question: And the IC50 (P388 [3])?
Answer: 10.5 µg/mL

Question: And the IC50 (P388 [4])?
Answer: 9 µg/mL

Question: What about the IC50 (P388 [5]) of the same molecule?
Answer: 10.5 µg/mL (≈ 35.7 µM)

Question: Which IC50 (P388 [1]) does the source give for CC1(C)CCC[C@]2(C)[C@H]3[C@H](O)OC[C@]34O[C@@H]4[C@H](O)[C@@H]12 [DENDOCARBIN N] here?
Answer: > 25 µg/mL

Question: And the IC50 (P388 [2])?
Answer: > 25 µg/mL

Question: And the IC50 (P388 [3])?
Answer: > 25 µg/mL

Question: And the IC50 (P388 [4])?
Answer: > 25 µg/mL

Question: And the IC50 (P388 [5])?
Answer: > 25 µg/mL

Question: What does the source list for CC1(C)CCC[C@]2(C)[C@@H]3C(=CC[C@@H]12)CO[C@H]3O [ISODRIMENINOL]?
Answer: IC50 (P388 [1]): 22 µg/mL (≈ 93.1 µM); IC50 (P388 [2]): 18 µg/mL; IC50 (P388 [3]): 18 µg/mL; IC50 (P388 [4]): > 25 µg/mL; IC50 (P388 [5]): 13 µg/mL (≈ 55 µM)
